According to ChEMBL document CHEMBL1129350, “Hypoxia-selective antitumor agents. 13. Effects of acridine substitution on the hypoxia-selective cytotoxicity and metabolic reduction of the bis-bioreductive agent nitracrine N-oxide” (J Med Chem, 1996):

Experiments:
[1] = system: CHO-AA8; experiment: Inhibitory activity against aerobic growth of AA8 cells.; type: functional, cell-based; conditions: Cricetulus griseus
Outline: (§1)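 Growth inhibition: 200 log-phase AA8 or 300 UV4 cells were seeded per well. One day later they were exposed to drug for 18 h under aerobic conditions (5% CO₂) in αMEM with 5% fetal calf serum. Cell mass was measured as protein by methylene blue staining 72–78 h after drug removal. IC50 is the concentration reducing cell mass to 50% of the mean of eight controls on the same plate. HF is IC50(AA8)/IC50(UV4).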

[2] = system: CHO-AA8; experiment: Concentration needed to reduce cell survival to 10% of control values, using 1 hour exposure of plateau phase AA8 cells at 10e6 cells/ml; type: functional, Cricetulus griseus
Outline: (§2)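 Plateau-phase AA8 cells at 10⁶/mL in magnetically stirred 10 mL suspensions in αMEM with 5% fetal calf serum, continuously gassed with 5% CO₂ in air or N₂. Cells and drug solutions were pre-equilibrated under the gas phase for 60 min before mixing, then exposed for 1 h. Clonogenic survival was read as plating efficiency. C10 is the concentration lowering plating efficiency to 10% of concurrent untreated controls. The air/N₂ ratio is C10(air)/C10(N₂).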

[3] = system: Mus musculus; experiment: Maximum tolerated ip dose for male C3H/HeN mice.; type: functional
Outline: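 Compounds formulated in water, injected ip at 0.01 mL/g into male C3H/HeN mice (20–25 g); groups of six mice, dose increments of 1.33-fold, observed 28 days. MTD taken as highest dose causing no deaths or unacceptable morbidity.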

[4] = Inhibitory activity against aerobic growth of UV4cells, Hypersensitivity factor is the ratio of IC50(AA8) to IC50(UV4).; type: functional; outline: as §1
[5] = Air/N2 ratio = C10(air)/C10(nitrogen); outline: as §2
[6] = Spheroid resistance factor which is defined as the ratio C10 (intact)/ C10 (dissociated) EMT6 cells; type: functional
Outline: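 EMT6/Ak spheroids were grown in αMEM with 10% FBS in spinner flasks to about 1000–1400 μm diameter. For dissociated cells, spheroids were treated with pronase 0.5 mg/mL and DNAase I 1 mg/mL for 30 min at 37 °C, washed, then exposed to drug for 1 h. Intact spheroids were exposed at 1 spheroid/mL in stirred vials for 1 h before dissociation and plating. Both exposures used about 2 × 10⁵ cells/mL, 5% CO₂/20% O₂, 37 °C. C10 was interpolated from at least four concentrations per survival curve. SRF is C10(intact)/C10(dissociated). Results are mean ± SEM of independent experiments.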

[7] = system: EMT6 (Mus musculus); experiment: Concentration resulting in 10% survival in dissociated EMT6 spheroid cell suspension

Row | Compound | IC50 [1] [µM] | C10 [2] [µM] | MTD [3] [µM/kg] | Ratio [4] | Ratio [5] | Ratio [6] | C10 [7] [µM]
1 | COc1cccc2c(NCCCN(C)C)c3c([N+](=O)[O-])ccc(OC)c3nc12 | 0.51 | 47 | 100 | 11 | 14 | – | –
2 | COc1ccc2nc3ccccc3c(NCCC[N+](C)(C)[O-])c2c1[N+](=O)[O-] | 84 | >300 | 300 | – | – | – | –
3 | CN(C)CCCNc1c2ccccc2nc2cccc([N+](=O)[O-])c12 [NITRACRINE] | – | 0.4 | 0.3 | 15 | 5.1 | 10.7 | 0.11
4 | COc1cccc2c(NCCC[N+](C)(C)[O-])c3c([N+](=O)[O-])ccc(OC)c3nc12 | 150 | 59000 | 450 | 14 | 2770 | – | –
5 | Cc1cccc2c(NCCC[N+](C)(C)[O-])c3c([N+](=O)[O-])ccc(C)c3nc12 | 6.8 | 60 | 15 | 32 | 54 | – | –
6 | Cc1ccc([N+](=O)[O-])c2c(NCCC[N+](C)(C)[O-])c3ccccc3nc12 | 5.4 | 47 | 15 | 29 | 150 | – | –
7 | C[N+](C)([O-])CCCNc1c2ccccc2nc2cccc([N+](=O)[O-])c12 | 2.7 | 61 | 15 | 15 | 820 | 7 | 1.9
8 | COc1ccc([N+](=O)[O-])c2c(NCCC[N+](C)(C)[O-])c3ccccc3nc12 | 130 | 15700 | 100 | 43 | 1250 | 1.9 | 300
9 | Cc1ccc([N+](=O)[O-])c2c(NCCCN(C)C)c3ccccc3nc12 | 0.053 | 1.5 | 0.2 | 13 | 6.9 | – | –
10 | COc1ccc2nc3ccccc3c(NCCCN(C)C)c2c1[N+](=O)[O-] | 2.9 | >60 | – | 4.6 | – | – | –
11 | COc1ccc([N+](=O)[O-])c2c(NCCCN(C)C)c3ccccc3nc12 | 0.47 | 16 | 15 | 14 | 11 | 7.7 | 1.7
12 | COc1cc(OC)c2nc3ccccc3c(NCCCN(C)C)c2c1[N+](=O)[O-] | 47 | 500 | 300 | 1.3 | 2.3 | – | –
13 | Cc1cccc2c(NCCCN(C)C)c3c([N+](=O)[O-])ccc(C)c3nc12 | 0.19 | 9.6 | 20 | 22 | 11 | – | –
14 | COc1cc(OC)c2nc3ccccc3c(NCCC[N+](C)(C)[O-])c2c1[N+](=O)[O-] | 1960 | 20000 | 800 | 0.9 | 1.2 | – | –
